Measurements from ChEMBL document CHEMBL4265908, “Structure-activity and structure-property relationships of novel Nrf2 activators with a 1,2,4-oxadiazole core and their therapeutic effects on acetaminophen (APAP)-induced acute liver injury” (Eur J Med Chem, 2018).

Molecular target: T1, Nuclear factor erythroid 2-related factor 2 (Homo sapiens) (UniProt Q16236)
T1 sequence (whole entry): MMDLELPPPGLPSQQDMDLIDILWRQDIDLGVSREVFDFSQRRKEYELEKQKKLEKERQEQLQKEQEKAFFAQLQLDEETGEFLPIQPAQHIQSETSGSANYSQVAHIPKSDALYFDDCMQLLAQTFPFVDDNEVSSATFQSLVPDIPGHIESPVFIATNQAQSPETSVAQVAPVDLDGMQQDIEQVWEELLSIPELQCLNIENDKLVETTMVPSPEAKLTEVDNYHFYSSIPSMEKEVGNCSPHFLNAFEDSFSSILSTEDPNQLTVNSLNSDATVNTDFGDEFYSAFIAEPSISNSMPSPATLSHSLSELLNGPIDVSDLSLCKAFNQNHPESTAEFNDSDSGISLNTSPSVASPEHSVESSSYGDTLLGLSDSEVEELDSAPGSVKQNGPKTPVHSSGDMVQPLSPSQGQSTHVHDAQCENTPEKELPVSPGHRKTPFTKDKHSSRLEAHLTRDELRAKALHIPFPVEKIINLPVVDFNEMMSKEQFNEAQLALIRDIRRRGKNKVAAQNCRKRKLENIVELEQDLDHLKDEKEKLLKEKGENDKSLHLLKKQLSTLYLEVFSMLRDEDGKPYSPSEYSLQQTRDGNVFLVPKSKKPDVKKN
Test: Activation of Nrf2 in human HepG2-ARE-C8 cells assessed as induction of ARE-mediated luciferase activity at 0.01 uM after 24 hrs by luciferase reporter gene assay relative to control
Format: cell-based
Conditions: not given
Outline: (§1)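 HepG2-ARE-C8 cells stably carrying ARE-luciferase, grown in DMEM with 10% FBS at 37 °C and 5% CO2. Seeded at 5 × 10^4 cells/well, left overnight, then given compound diluted from a 10 mM DMSO stock for 24 h. Cells lysed and luciferase read as RLU. Inductivity = (RLUtest − RLUblank)/(RLUcontrol − RLUblank), with DMSO as control. Mean ± SEM of three experiments.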

Activity | SMILES
1.21 | Fc1cccc(-c2nc(-c3ccc4nc[nH]c4c3)no2)c1
1.16 | Fc1ccc(-c2nc(-c3ccc4ccccc4c3)no2)cc1F
0.68 | Fc1ccc(-c2nc(-c3ccc4nc[nH]c4c3)no2)c(Cl)c1
0.58 | Fc1ccc(-c2nc(-c3ccccc3Br)no2)cc1F
1.08 | Fc1ccc(-c2nc(-c3ccncc3)no2)cc1F
1.55 | Fc1cc(F)c(-c2nc(-c3ccc4nc[nH]c4c3)no2)cc1F
0.22 | Brc1ccc(-c2nc(-c3ccc4nc[nH]c4c3)no2)cc1
0.92 | Fc1ccc(-c2nc(-c3ncccn3)no2)cc1F
2.85 | Fc1ccc(-c2nc(-c3ccc(Cl)cc3)no2)cc1F
1.45 | Fc1ccc(-c2nc(-c3cccnc3)no2)cc1F
1.62 | Fc1ccc(-c2nc(-c3ccc4nc[nH]c4c3)no2)c(F)c1
1.74 | Clc1cccc(-c2nc(-c3ccc4nc[nH]c4c3)no2)c1
1.76 | Fc1ccc(-c2noc(-c3ccc(F)c(F)c3)n2)cc1
1.94 | Fc1cc(F)c(-c2nc(-c3ccc4nc[nH]c4c3)no2)cc1Cl
2.31 | Fc1ccc(F)c(-c2nc(-c3ccc4nc[nH]c4c3)no2)c1
1.04 | Fc1ccc(-c2nc(-c3ccc4nc[nH]c4c3)no2)cc1Cl

Molecular target: T1, Nuclear factor erythroid 2-related factor 2 (Homo sapiens)
Test: Activation of Nrf2 in human HepG2-ARE-C8 cells assessed as induction of ARE-mediated luciferase activity at 80 uM after 24 hrs by luciferase reporter gene assay relative to control
Format: cell-based
Conditions: not given
Outline: as §1

Activity | SMILES
14.1 | Fc1cccc(-c2nc(-c3ccc4nc[nH]c4c3)no2)c1
3.57 | Fc1ccc(-c2nc(-c3ccc4ccccc4c3)no2)cc1F
18.3 | Fc1ccc(-c2nc(-c3ccc4nc[nH]c4c3)no2)c(Cl)c1
3.63 | Fc1ccc(-c2nc(-c3ccccc3Br)no2)cc1F
2.88 | Fc1ccc(-c2nc(-c3ccncc3)no2)cc1F
7.92 | Fc1cc(F)c(-c2nc(-c3ccc4nc[nH]c4c3)no2)cc1F
2.75 | Brc1ccc(-c2nc(-c3ccc4nc[nH]c4c3)no2)cc1
5.82 | Fc1ccc(-c2nc(-c3ncccn3)no2)cc1F
9.95 | Fc1ccc(-c2nc(-c3ccc(Cl)cc3)no2)cc1F
4.15 | Fc1ccc(-c2nc(-c3cccnc3)no2)cc1F
8.36 | Fc1ccc(-c2nc(-c3ccc4nc[nH]c4c3)no2)c(F)c1
19.1 | Clc1cccc(-c2nc(-c3ccc4nc[nH]c4c3)no2)c1
6.93 | Fc1ccc(-c2noc(-c3ccc(F)c(F)c3)n2)cc1
7.61 | Fc1cc(F)c(-c2nc(-c3ccc4nc[nH]c4c3)no2)cc1Cl
21.9 | Fc1ccc(F)c(-c2nc(-c3ccc4nc[nH]c4c3)no2)c1
12.5 | Fc1ccc(-c2nc(-c3ccc4nc[nH]c4c3)no2)cc1Cl

Molecular target: T1, Nuclear factor erythroid 2-related factor 2 (Homo sapiens)
Test: Activation of Nrf2 in human HepG2-ARE-C8 cells assessed as induction of ARE-mediated luciferase activity at 1 uM after 24 hrs by luciferase reporter gene assay relative to control
Format: cell-based
Conditions: not given
Outline: as §1

Activity | SMILES
4.49 | Fc1cccc(-c2nc(-c3ccc4nc[nH]c4c3)no2)c1
1.52 | Fc1ccc(-c2nc(-c3ccc4ccccc4c3)no2)cc1F
4.22 | Fc1ccc(-c2nc(-c3ccc4nc[nH]c4c3)no2)c(Cl)c1
1.76 | Fc1ccc(-c2nc(-c3ccccc3Br)no2)cc1F
1.07 | Fc1ccc(-c2nc(-c3ccncc3)no2)cc1F
2.15 | Fc1cc(F)c(-c2nc(-c3ccc4nc[nH]c4c3)no2)cc1F
0.87 | Brc1ccc(-c2nc(-c3ccc4nc[nH]c4c3)no2)cc1
1.07 | Fc1ccc(-c2nc(-c3ncccn3)no2)cc1F
3.85 | Fc1ccc(-c2nc(-c3ccc(Cl)cc3)no2)cc1F
2.02 | Fc1ccc(-c2nc(-c3cccnc3)no2)cc1F
2.48 | Fc1ccc(-c2nc(-c3ccc4nc[nH]c4c3)no2)c(F)c1
4.78 | Clc1cccc(-c2nc(-c3ccc4nc[nH]c4c3)no2)c1
2.05 | Fc1ccc(-c2noc(-c3ccc(F)c(F)c3)n2)cc1
1.26 | Fc1cc(F)c(-c2nc(-c3ccc4nc[nH]c4c3)no2)cc1Cl
5.24 | Fc1ccc(F)c(-c2nc(-c3ccc4nc[nH]c4c3)no2)c1
3.22 | Fc1ccc(-c2nc(-c3ccc4nc[nH]c4c3)no2)cc1Cl

Molecular target: T1, Nuclear factor erythroid 2-related factor 2 (Homo sapiens)
Test: Activation of Nrf2 in human HepG2-ARE-C8 cells assessed as induction of ARE-mediated luciferase activity at 0.1 uM after 24 hrs by luciferase reporter gene assay relative to control
Format: cell-based
Conditions: not given
Outline: as §1

Activity | SMILES
2.69 | Fc1cccc(-c2nc(-c3ccc4nc[nH]c4c3)no2)c1
1.27 | Fc1ccc(-c2nc(-c3ccc4ccccc4c3)no2)cc1F
2.98 | Fc1ccc(-c2nc(-c3ccc4nc[nH]c4c3)no2)c(Cl)c1
1.16 | Fc1ccc(-c2nc(-c3ccccc3Br)no2)cc1F
1.62 | Fc1ccc(-c2nc(-c3ccncc3)no2)cc1F
1.86 | Fc1cc(F)c(-c2nc(-c3ccc4nc[nH]c4c3)no2)cc1F
0.25 | Brc1ccc(-c2nc(-c3ccc4nc[nH]c4c3)no2)cc1
1.06 | Fc1ccc(-c2nc(-c3ncccn3)no2)cc1F
3.06 | Fc1ccc(-c2nc(-c3ccc(Cl)cc3)no2)cc1F
1.71 | Fc1ccc(-c2nc(-c3cccnc3)no2)cc1F
2.17 | Fc1ccc(-c2nc(-c3ccc4nc[nH]c4c3)no2)c(F)c1
3.23 | Clc1cccc(-c2nc(-c3ccc4nc[nH]c4c3)no2)c1
2.12 | Fc1ccc(-c2noc(-c3ccc(F)c(F)c3)n2)cc1
1.18 | Fc1cc(F)c(-c2nc(-c3ccc4nc[nH]c4c3)no2)cc1Cl
4.15 | Fc1ccc(F)c(-c2nc(-c3ccc4nc[nH]c4c3)no2)c1
3.88 | Fc1ccc(-c2nc(-c3ccc4nc[nH]c4c3)no2)cc1Cl

Molecular target: T1, Nuclear factor erythroid 2-related factor 2 (Homo sapiens)
Test: Activation of Nrf2 in human HepG2-ARE-C8 cells assessed as induction of ARE-mediated luciferase activity at 40 uM after 24 hrs by luciferase reporter gene assay relative to control
Format: cell-based
Conditions: not given
Outline: as §1

Activity | SMILES
12.4 | Fc1cccc(-c2nc(-c3ccc4nc[nH]c4c3)no2)c1
1.96 | Fc1ccc(-c2nc(-c3ccc4ccccc4c3)no2)cc1F
14.7 | Fc1ccc(-c2nc(-c3ccc4nc[nH]c4c3)no2)c(Cl)c1
2.63 | Fc1ccc(-c2nc(-c3ccccc3Br)no2)cc1F
1.72 | Fc1ccc(-c2nc(-c3ccncc3)no2)cc1F
4.36 | Fc1cc(F)c(-c2nc(-c3ccc4nc[nH]c4c3)no2)cc1F
3.44 | Brc1ccc(-c2nc(-c3ccc4nc[nH]c4c3)no2)cc1
2.95 | Fc1ccc(-c2nc(-c3ncccn3)no2)cc1F
8.29 | Fc1ccc(-c2nc(-c3ccc(Cl)cc3)no2)cc1F
3.15 | Fc1ccc(-c2nc(-c3cccnc3)no2)cc1F
7.34 | Fc1ccc(-c2nc(-c3ccc4nc[nH]c4c3)no2)c(F)c1
13.2 | Clc1cccc(-c2nc(-c3ccc4nc[nH]c4c3)no2)c1
5.68 | Fc1ccc(-c2noc(-c3ccc(F)c(F)c3)n2)cc1
5.14 | Fc1cc(F)c(-c2nc(-c3ccc4nc[nH]c4c3)no2)cc1Cl
20.2 | Fc1ccc(F)c(-c2nc(-c3ccc4nc[nH]c4c3)no2)c1
9.59 | Fc1ccc(-c2nc(-c3ccc4nc[nH]c4c3)no2)cc1Cl

Tested on: HepG2
Test: Cytotoxicity against human HepG2 cells at 80 uM after 24 hrs by MTT assay
Format: cell-based
Conditions: hepg2, 24 h

SMILES | Activity
Fc1cccc(-c2nc(-c3ccc4nc[nH]c4c3)no2)c1 | Non-Toxic
Fc1ccc(-c2nc(-c3ccc4ccccc4c3)no2)cc1F | Non-Toxic
Fc1ccc(-c2nc(-c3ccc4nc[nH]c4c3)no2)c(Cl)c1 | Non-Toxic
Fc1ccc(-c2nc(-c3ccccc3Br)no2)cc1F | Non-Toxic
Fc1ccc(-c2nc(-c3ccncc3)no2)cc1F | Non-Toxic
Fc1cc(F)c(-c2nc(-c3ccc4nc[nH]c4c3)no2)cc1F | Non-Toxic
Brc1ccc(-c2nc(-c3ccc4nc[nH]c4c3)no2)cc1 | Non-Toxic
Fc1ccc(-c2nc(-c3ncccn3)no2)cc1F | Non-Toxic
Fc1ccc(-c2nc(-c3ccc(Cl)cc3)no2)cc1F | Non-Toxic
Fc1ccc(-c2nc(-c3cccnc3)no2)cc1F | Non-Toxic
Fc1ccc(-c2nc(-c3ccc4nc[nH]c4c3)no2)c(F)c1 | Non-Toxic
Clc1cccc(-c2nc(-c3ccc4nc[nH]c4c3)no2)c1 | Non-Toxic
Fc1ccc(-c2noc(-c3ccc(F)c(F)c3)n2)cc1 | Non-Toxic
Fc1cc(F)c(-c2nc(-c3ccc4nc[nH]c4c3)no2)cc1Cl | Non-Toxic
Fc1ccc(F)c(-c2nc(-c3ccc4nc[nH]c4c3)no2)c1 | Non-Toxic
Fc1ccc(-c2nc(-c3ccc4[nH]cnc4c3)no2)cc1Cl | Non-Toxic

Molecular target: T1, Nuclear factor erythroid 2-related factor 2 (Homo sapiens)
Test: Activation of Nrf2 in human HepG2-ARE-C8 cells assessed as induction of ARE-mediated luciferase activity at 20 uM after 24 hrs by luciferase reporter gene assay relative to control
Format: cell-based
Conditions: not given
Outline: as §1

Activity | SMILES
8.83 | Fc1cccc(-c2nc(-c3ccc4nc[nH]c4c3)no2)c1
1.96 | Fc1ccc(-c2nc(-c3ccc4ccccc4c3)no2)cc1F
11.8 | Fc1ccc(-c2nc(-c3ccc4nc[nH]c4c3)no2)c(Cl)c1
1.98 | Fc1ccc(-c2nc(-c3ccccc3Br)no2)cc1F
1.29 | Fc1ccc(-c2nc(-c3ccncc3)no2)cc1F
3.95 | Fc1cc(F)c(-c2nc(-c3ccc4nc[nH]c4c3)no2)cc1F
13.4 | Brc1ccc(-c2nc(-c3ccc4nc[nH]c4c3)no2)cc1
2.05 | Fc1ccc(-c2nc(-c3ncccn3)no2)cc1F
7.65 | Fc1ccc(-c2nc(-c3ccc(Cl)cc3)no2)cc1F
3.15 | Fc1ccc(-c2nc(-c3cccnc3)no2)cc1F
4.58 | Fc1ccc(-c2nc(-c3ccc4nc[nH]c4c3)no2)c(F)c1
12.8 | Clc1cccc(-c2nc(-c3ccc4nc[nH]c4c3)no2)c1
3.75 | Fc1ccc(-c2noc(-c3ccc(F)c(F)c3)n2)cc1
3.35 | Fc1cc(F)c(-c2nc(-c3ccc4nc[nH]c4c3)no2)cc1Cl
16.9 | Fc1ccc(F)c(-c2nc(-c3ccc4nc[nH]c4c3)no2)c1
7.53 | Fc1ccc(-c2nc(-c3ccc4nc[nH]c4c3)no2)cc1Cl
